{"source": "ChEMBL document CHEMBL1770131", "about": "“Radiosynthesis and preliminary evaluation of 4-[18F]fluoro-N-[4-[6-(isopropylamino)pyrimidin-4-yl]-1,3-thiazol-2-yl]-N-methylbenzamide as a new positron emission tomography ligand for metabotropic glutamate receptor subtype 1” (Bioorg Med Chem Lett, 2011)", "key": {"[1]": {"tested_on": "Hippocampus", "test": "Biodistribution in Sprague-Dawley rat hippocampus at 5 MBq, iv after 30 mins by autoradiography in presence of 1 mg/kg of mGluR1 antagonist JNJ16259685", "assay_type": "organism-based", "parameters": "dose 1 mg/kg, route intravenous", "settings": "in vivo, 0.5 h", "procedure,_shortened": "(§1)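 Male Sprague–Dawley rats given about 5 MBq radioligand in saline by tail vein, with or without co-injected JNJ16259685 at 1 mg/kg. Killed by cervical dislocation 30 min after injection. Brains frozen on dry ice, cut into 20 µm sagittal sections, and imaged by autoradiography as for the in vitro sections.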"}, "[2]": {"tested_on": "Striatum", "test": "Biodistribution in Sprague-Dawley rat striatum at 5 MBq, iv after 30 mins by autoradiography in presence of 1 mg/kg of mGluR1 antagonist JNJ16259685", "assay_type": "organism-based", "parameters": "dose 1 mg/kg, route intravenous", "settings": "in vivo, 0.5 h", "procedure,_shortened": "as §1"}, "[3]": {"tested_on": "Cerebellum", "test": "Biodistribution in Sprague-Dawley rat cerebellum at 5 MBq, iv after 30 mins by autoradiography in presence of 1 mg/kg of mGluR1 antagonist JNJ16259685", "assay_type": "organism-based", "parameters": "dose 1 mg/kg, route intravenous", "settings": "in vivo, 0.5 h", "procedure,_shortened": "as §1"}, "[4]": {"tested_on": "Rattus norvegicus", "test": "Biodistribution in Sprague-Dawley rat pons-medulla at 5 MBq, iv after 30 mins by autoradiography in presence of 1 mg/kg of mGluR1 antagonist JNJ16259685", "assay_type": "organism-based", "parameters": "dose 1 mg/kg, route intravenous", "settings": "in vivo, 0.5 h", "procedure,_shortened": "as §1"}, "[5]": {"tested_on": "Thalamus", "test": "Biodistribution in Sprague-Dawley rat thalamus at 5 MBq, iv after 30 mins by autoradiography", "assay_type": "ADME, organism-based", "settings": "in vivo, 0.5 h", "procedure,_shortened": "as §1"}, "[6]": {"tested_on": "Thalamus", "test": "Biodistribution in Sprague-Dawley rat thalamus at 5 MBq, iv after 30 mins by autoradiography in presence of 1 mg/kg of mGluR1 antagonist JNJ16259685", "assay_type": "organism-based", "parameters": "dose 1 mg/kg, route intravenous", "settings": "in vivo, 0.5 h", "procedure,_shortened": "as §1"}, "[7]": {"tested_on": "Cerebral cortex", "test": "Biodistribution in Sprague-Dawley rat cerebral cortex at 5 MBq, iv after 30 mins by autoradiography in presence of 1 mg/kg of mGluR1 antagonist JNJ16259685", "assay_type": "organism-based", "parameters": "dose 1 mg/kg, route intravenous", "settings": "in vivo, 0.5 h", "procedure,_shortened": "as §1"}, "[8]": {"tested_on": "Hippocampus", "test": "Biodistribution in Sprague-Dawley rat hippocampus at 5 MBq, iv after 30 mins by autoradiography", "assay_type": "ADME, organism-based", "settings": "in vivo, 0.5 h", "procedure,_shortened": "as §1"}, "[9]": {"tested_on": "Rattus norvegicus", "test": "Biodistribution in Sprague-Dawley rat pons-medulla at 5 MBq, iv after 30 mins by autoradiography", "assay_type": "ADME, organism-based", "settings": "in vivo, 0.5 h", "procedure,_shortened": "as §1"}, "[10]": {"tested_on": "Cerebral cortex", "test": "Biodistribution in Sprague-Dawley rat cerebral cortex at 5 MBq, iv after 30 mins by autoradiography", "assay_type": "ADME, organism-based", "settings": "in vivo, 0.5 h", "procedure,_shortened": "as §1"}, "[11]": {"test": "Octanol-water distribution coefficient, Log D of the compound in at pH 7.4 by shaking method", "assay_type": "physicochemical", "procedure,_shortened": "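Radioligand partitioned between n-octanol and PBS at pH 7.4 by shaking. Vortexed 3 min at room temperature, centrifuged 3500 rpm for 5 min. 1 mL of each phase weighed and counted. Organic layer re-partitioned until Log D values were consistent. Log D = Log[cpm/g octanol / cpm/g PBS]. Done in triplicate.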"}, "[12]": {"tested_on": "Cerebellum", "test": "Biodistribution in Sprague-Dawley rat cerebellum at 5 MBq, iv after 30 mins by autoradiography", "assay_type": "ADME, organism-based", "settings": "in vivo, 0.5 h", "procedure,_shortened": "as §1"}, "[13]": {"tested_on": "Striatum", "test": "Biodistribution in Sprague-Dawley rat striatum at 5 MBq, iv after 30 mins by autoradiography", "assay_type": "ADME, organism-based", "settings": "in vivo, 0.5 h", "procedure,_shortened": "as §1"}}, "data": [{"smiles": "CC(C)Nc1cc(-c2csc(N(C)C(=O)c3ccc([18F])cc3)n2)ncn1", "values": [{"measurement": "Drug uptake", "setting": "[1]", "value": 58.3, "unit": "PSL/mm2"}, {"measurement": "Drug uptake", "setting": "[2]", "value": 54.1, "unit": "PSL/mm2"}, {"measurement": "Drug uptake", "setting": "[3]", "value": 76.6, "unit": "PSL/mm2"}, {"measurement": "Drug uptake", "setting": "[4]", "value": 58.8, "unit": "PSL/mm2"}, {"measurement": "Drug uptake", "setting": "[5]", "value": 672.6, "unit": "PSL/mm2"}, {"measurement": "Drug uptake", "setting": "[6]", "value": 63.1, "unit": "PSL/mm2"}, {"measurement": "Drug uptake", "setting": "[7]", "value": 49.6, "unit": "PSL/mm2"}, {"measurement": "Drug uptake", "setting": "[8]", "value": 428.1, "unit": "PSL/mm2"}, {"measurement": "Drug uptake", "setting": "[9]", "value": 69.3, "unit": "PSL/mm2"}, {"measurement": "Drug uptake", "setting": "[10]", "value": 342.2, "unit": "PSL/mm2"}, {"measurement": "logD", "setting": "[11]", "value": 1.46}, {"measurement": "Drug uptake", "setting": "[12]", "value": 635.9, "unit": "PSL/mm2"}, {"measurement": "Drug uptake", "setting": "[13]", "value": 478.5, "unit": "PSL/mm2"}]}]}
